{"data": "Experimental data from different studies", "effect on": "cell growth or viability", "note": "Compare with care: the assays were run in different laboratories."}
{"SMILES": "CCCCCCCCCCCCCCCCCCOc1cccc(CC(=O)OCC[N+]2(C)CCCC2)c1", "cell line": "HOP-62", "assay": "SRB", "conditions": "10 µM", "quantity": "inhibition", "result": "9.94%"}
{"SMILES": "COC(=O)CNC(=O)C(=O)OC", "cell line": "OCI-Ly1", "assay": "ATP luminescence", "conditions": "0.1 µM, 5 days", "quantity": "viability", "result": "198%"}
{"SMILES": "CCCCCCCCCCCCCCCCCCOCC(COP(=O)([O-])OCC[N+](C)(C)C)OC (stereo not drawn)", "cell line": "HOP-62", "assay": "SRB", "conditions": "10 µM", "quantity": "inhibition", "result": "56%"}
{"SMILES": "O=C(/C=C/c1cccc(C(=O)NO)c1)NO", "cell line": "OCI-Ly1", "assay": "ATP luminescence", "conditions": "0.1 µM, 5 days", "quantity": "viability", "result": "181%"}
{"SMILES": "NCCNC(=O)c1ccc(-c2nc3ccc4[nH]ncc4c3c3c2CCCC3)cc1", "cell line": "K562", "assay": "resazurin", "conditions": "72 h", "quantity": "GI50", "result": "6.1 µM"}
{"SMILES": "O=C(Nc1ccc(-c2ccccc2)cc1)[C@H]1O[C@H](O[C@@H]2[C@@H](OCc3ccc4ccccc4c3)[C@H](O[C@H]3O[C@H](CNS(=O)(=O)O)[C@@H](OCc4ccc5ccccc5c4)C[C@H]3NS(=O)(=O)O)[C@@H](NS(=O)(=O)O)C[C@H]2NS(=O)(=O)O)[C@H](OCc2ccc3ccccc3c2)[C@@H](NS(=O)(=O)O)[C@@H]1OCc1ccc2ccccc2c1", "cell line": "4T1", "assay": "CCK-8", "conditions": "48 h", "quantity": "EC50", "result": "12.5 µM"}
{"SMILES": "CCCCCCCCCCCCCCCCCCOc1cccc(CC(=O)OCC[N+](C)(C)C)c1", "cell line": "HOP-62", "assay": "SRB", "conditions": "10 µM", "quantity": "inhibition", "result": "3.94%"}
{"SMILES": "CN(C)CCNC(=O)c1ccc(-c2nc3ccc4[nH]ncc4c3c3c2CCCCC3)c(F)c1", "cell line": "K562", "assay": "resazurin", "conditions": "72 h", "quantity": "GI50", "result": "1.4 µM"}
{"SMILES": "CCCCCCCCCCCCCCCCCCOc1ccccc1CC(=O)OCC[N+](CC)(CC)CC", "cell line": "HOP-92", "assay": "SRB", "conditions": "10 µM", "quantity": "inhibition", "result": "93.2%"}
{"SMILES": "O=C(NCCN1CCCC1)c1ccc(-c2nc3ccc4[nH]ncc4c3c3c2CCCC3)c(F)c1", "cell line": "K562", "assay": "resazurin", "conditions": "72 h", "quantity": "GI50", "result": "1.7 µM"}
{"SMILES": "CC(=O)OC[C@H]1O[C@@H](n2cnc(N)nc2=O)[C@H](OC(C)=O)[C@@H]1OC(C)=O", "cell line": "OCI-Ly1", "assay": "ATP luminescence", "conditions": "0.5 µM, 5 days", "quantity": "viability", "result": "169%"}
{"SMILES": "O=C(NCC1CC1)c1ccc(-c2nc3ccc4[nH]ncc4c3c3c2CCCC3)cc1", "cell line": "K562", "assay": "resazurin", "conditions": "72 h", "quantity": "GI50", "result": "> 10 µM"}
{"SMILES": "O=C(NO)c1ccc(CC(=O)N(CCO)c2ccccc2)cc1", "cell line": "OCI-Ly1", "assay": "ATP luminescence", "conditions": "0.1 µM, 5 days", "quantity": "viability", "result": "94.6%"}
{"SMILES": "CCCCCCCCCCCCCCCCCCOc1ccccc1CC(=O)OCC[N+](C)(C)C", "cell line": "HOP-62", "assay": "SRB", "conditions": "10 µM", "quantity": "inhibition", "result": "95.1%"}
{"SMILES": "CN(C)CCNC(=O)c1ccc(-c2nc3ccc4[nH]ncc4c3c3c2COCC3)cc1", "cell line": "K562", "assay": "resazurin", "conditions": "72 h", "quantity": "GI50", "result": "3.5 µM"}
